Here are results for 14 compounds from PubChem BioAssay.

Assay [1] can be described thus: inhibitors of TNFa-induced NFkB p65 translocation, primary screen, imaging, HUVEC, MLSMR starter and 10KST1 sets (AID 438;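 active = inhibition above 20% together with a positive visual image hit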;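 also: compound added about 3h40 before a 20 min TNFalpha stimulation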;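 as to inhibition: signal is the nuclear over cytoplasmic p65 intensity ratio per well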). Particulars: HUVEC TNFa-induced p65 nuclear translocation; cell count: measured here: nuclei count (cytotoxicity indicator), at 2.08 µM; inhibition: at 2 µM, stronger effect = higher value, 0% TNFa-plus-vehicle, 100% no-TNFa wells.
A short description of assay [2]: reduction of polyQ htt aggregates in cells – imaging, exon1htt(103Q)mCFP cells, high-content imaging, primary screen (AID 483;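 active = visual image review flags a hit and inhibition of aggregation exceeds 20%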;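 also: compound exposure lasted 3 days before fixation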;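 as to nuclei count: percent of the per-plate median nuclei count of sample wells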). Particulars: exon1htt(103Q)mCFP cell line, aggregate imaging, at 2 µM; inhibition of aggregation: stronger effect = higher value; nuclei count: measured here: cell count, toxicity.
Assay [3] can be described thus: endothelial E-selectin expression blockers – imaging, HUVEC, immunofluorescence, MLSMR starter and 10KST1 sets, primary screen (AID 487;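 active = visually confirmed hit in the image check and inhibition above 20%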;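 as to inhibition: signal is fraction of cell area covered by stained E-selectin grains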;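 as to nuclei count: 100% = median nuclei count of all wells on the same plate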). Particulars: HUVEC TNFalpha-induced E-selectin immunofluorescence imaging, at 2 µM; inhibition: stronger effect = higher value; nuclei count: measured here: cell number, toxicity.
Assay [4] has as its target Voltage-gated potassium channel subunit beta-2 (Rattus norvegicus) (UniProt P62483). In words: inhibitors of rat Kvbeta2 reductase activity – biochemical, NADPH fluorescence, primary screen (AID 622;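 active = fluorescence slope higher than the sample average by over 3 SD, cut at about -0.22 in these data, passing the limit was not always enough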;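 also: slope of raw intensity against log time taken from 70 to 1610 s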). The note with it: recombinant KvBeta, 4-cyanobenzaldehyde reduction, at 10 µM, stronger effect = higher value.
Assay [5] shares this target. Briefly: enhancers of rat Kvbeta2 NADPH turnover – biochemical, NADPH fluorescence, primary screen (AID 623;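 active = NADPH fluorescence slope more negative than the mean of all samples by about 3 SD, 99.7% confidence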;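 also: fluorescence intensity change per second fitted from 20 to 320 s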). Particulars: Recombinant KvBeta, NADPH fluorescence decrease slope, 10 min; at 10 µM; stronger effect = lower value.
Assay [6] has as its target Muscarinic acetylcholine receptor M4 (Homo sapiens) (UniProt P08173). Briefly: M4-linked GIRK flux change, two-sided – cell-based, HEK293 M4/GIRK, thallium flux, BTC-AM, M4 allosteric agonist project, primary screen (AID 625;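 active = fluorescence slope after compound addition differing from the mean of all tested samples at 99.7% confidence, mostly higher but some lower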;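 also: thallium influx through GIRK channels coupled to M4 in HEK293 cells with BTC-AM dye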). The note with it: at 10 µM, actives lie on both sides. The method in brief:
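assay system = HEK293 cells with M4 receptor and GIRK channels | medium = pH 7.3 thallium assay buffer | doses = 10 µM final, single point | timing = cells overnight at 37 °C, BTC-AM loading 1 h, reads 2 min total | signal = BTC-AM fluorescence, 1 Hz kinetic reads | read-out = post-addition slope, 15–24 s, of baseline-normalized fluorescence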

A short description of assay [7]: blockers of RIG-like receptor reporter activation – cell-based, Sendai virus stimulus, luciferase, 10K MLSCN set, TLR/RLR signaling modifier project, primary screen (AID 602276;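 active = inhibition at or above 50% at 10 µM; inactive = inhibition below 50%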;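 also: firefly luciferase from ISG56 promoter only with Renilla not read in this screen; 0% = Sendai virus plus DMSO and 100% = medium plus DMSO without virus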). Particulars: HEK293 RL24 IRF3 luciferase reporter, at 10 µM, stronger effect = higher value. For orientation: A reporter such as luciferase makes a cellular process visible.
The nature of assay [8]: TLR3 IRF3 reporter activation blockers – cell-based, poly I:C stimulus, luciferase, 10K MLSCN set, primary screen (AID 602277). The note with it: HEK293-TLR3 RL24 IRF3 luciferase reporter, at 10 µM, stronger effect = higher value.

Calls of active or inactive are those of the source.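 The calls were made as follows, unless noted: active = inhibition of the reporter signal at or above 50%; inactive = inhibition below 50%.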

Chain of Voltage-gated potassium channel subunit beta-2 (Rattus norvegicus) (P62483 whole entry, looked up): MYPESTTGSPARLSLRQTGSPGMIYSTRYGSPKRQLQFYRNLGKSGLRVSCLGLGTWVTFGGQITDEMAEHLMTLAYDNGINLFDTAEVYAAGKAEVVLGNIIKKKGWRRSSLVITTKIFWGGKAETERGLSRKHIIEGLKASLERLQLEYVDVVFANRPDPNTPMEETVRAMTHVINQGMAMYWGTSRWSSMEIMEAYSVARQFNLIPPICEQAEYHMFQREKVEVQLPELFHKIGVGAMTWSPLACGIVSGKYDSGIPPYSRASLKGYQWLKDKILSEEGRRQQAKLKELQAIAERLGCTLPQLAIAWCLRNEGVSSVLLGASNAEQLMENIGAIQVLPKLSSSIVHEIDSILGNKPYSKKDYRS
Chain of Muscarinic acetylcholine receptor M4 (Homo sapiens) (P08173 whole entry, looked up): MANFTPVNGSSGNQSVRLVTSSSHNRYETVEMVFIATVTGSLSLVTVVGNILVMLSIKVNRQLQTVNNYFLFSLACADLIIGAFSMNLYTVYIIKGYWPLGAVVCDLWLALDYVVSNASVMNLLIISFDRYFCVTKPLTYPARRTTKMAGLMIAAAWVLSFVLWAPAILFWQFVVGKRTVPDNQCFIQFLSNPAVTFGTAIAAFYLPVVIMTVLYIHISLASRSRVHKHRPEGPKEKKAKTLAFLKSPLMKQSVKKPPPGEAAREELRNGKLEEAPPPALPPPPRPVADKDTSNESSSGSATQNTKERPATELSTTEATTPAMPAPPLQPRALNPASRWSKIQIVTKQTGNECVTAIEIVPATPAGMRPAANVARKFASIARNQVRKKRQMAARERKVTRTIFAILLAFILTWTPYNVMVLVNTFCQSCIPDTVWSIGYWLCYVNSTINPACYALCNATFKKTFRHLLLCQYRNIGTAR

With `O=C(CCN1CCOCC1)Nc1ccc2c(c1)CCC2`, the cell count in assay [1] is 228. Also, the inhibition in assay [1] is 5.7% (inactive); in assay [3] it was -83.8% (inactive); in assay [7], 4.13% (inactive); in assay [8] it was -9.22% (inactive). In addition, the inhibition of aggregation in assay [2] was 17.3% (inactive). The nuclei count in assay [2] was found to be 74.9%; in assay [3], 140%. In addition, the fluorescence slope in assay [4] is -0.442 (inactive); in assay [6], 0.00437 (inactive). Also, in assay [5], the NADPH fluorescence slope is -5.3e-05 (inactive).

As for `Cc1ccc(NC(=O)Nc2ccc3c(c2)N(C)C(=O)CS3)nc1`, the cell count in assay [1] amounted to 562. Further, the inhibition is -6.9% (inactive) in assay [1], -45% (inactive) in assay [3], 7.37% (inactive) in assay [7] and 0.72% (inactive) in assay [8]. In addition, the inhibition of aggregation in assay [2] is -30.5% (inactive). The results for the nuclei count in assay [2] and in assay [3] were 123% and 116%, respectively. Moreover, the fluorescence slope is -0.395 (inactive) in assay [4] and 0.00547 (inactive) in assay [6]. Besides, the NADPH fluorescence slope in assay [5] was 6.1e-05 (inactive).

Consider `Cc1ccc(S(=O)(=O)Cc2ccc(C(=O)NCc3ccc4c(c3)OCO4)o2)cc1`, for which, in assay [1], the cell count was found to be 592. Besides, the inhibition was -1.9% (inactive) in assay [1], -16.5% (inactive) in assay [3], 9.39% (inactive) in assay [7] and 14.2% (inactive) in assay [8]. Also, the inhibition of aggregation in assay [2] is -21.6% (inactive). The nuclei count stood at 86.7% in assay [2] and 106% in assay [3]. The figures for the fluorescence slope in assay [4] and in assay [6] were -0.454 (inactive) and 0.00504 (inactive), respectively. Also, the NADPH fluorescence slope in assay [5] was -9.9e-06 (inactive).

For `CCn1c(=O)cc(SCC(=O)NCC2CCCO2)c2ccccc21` (centres undefined), in assay [1], the cell count worked out at 404. For the same compound, the inhibition was -4.9% (inactive) in assay [1], 32.5% (inactive) in assay [3], 18.5% (inactive) in assay [7] and 34.6% (inactive) in assay [8]. For the same compound, the inhibition of aggregation in assay [2] is 0% (inactive). Further, the nuclei count stood at 97.1% in assay [2] and 103% in assay [3]. In addition, the fluorescence slope in assay [4] was -0.568 (inactive); in assay [6] it was 0.00498 (inactive). Further, the NADPH fluorescence slope in assay [5] is -1.6e-05 (inactive).

Regarding `Cc1ccc(CNC(=O)CSc2n[nH]c(N)n2)cc1`, in assay [1], the cell count is 498. Moreover, the inhibition in assay [1] was -7.2% (inactive); in assay [3] it was -21.8% (inactive); in assay [7], 15.9% (inactive); in assay [8] it was 20.6% (inactive). In assay [2], the inhibition of aggregation is 20% (inactive). For the same compound, the nuclei count was found to be 44.8% in assay [2] and 136% in assay [3]. Further, the fluorescence slope in assay [4] was -0.579 (inactive); in assay [6], 0.00347 (inactive). Moreover, the NADPH fluorescence slope in assay [5] is -6.4e-05 (inactive).

As to `CCN1CCN(c2nc(-c3cccnc3)nc3ccccc23)CC1`, the cell count in assay [1] stood at 598. For the same compound, the inhibition was 11.2% (inactive) in assay [1], -58.2% (inactive) in assay [3], 12.9% (inactive) in assay [7] and 37.7% (inactive) in assay [8]. Moreover, the inhibition of aggregation in assay [2] was -11.6% (inactive). Moreover, the nuclei count in assay [2] amounted to 94.7%; in assay [3], 103%. Moreover, the fluorescence slope in assay [4] was -0.468 (inactive); in assay [6], 0.00671 (inactive). Besides, the NADPH fluorescence slope in assay [5] was 2.1e-05 (inactive).

In the case of `CCn1nc(C(=O)OCC(=O)c2cc(C)n(Cc3cccs3)c2C)c2ccccc2c1=O`, the cell count in assay [1] amounted to 381. The inhibition is -2.1% (inactive) in assay [1], -97.8% (inactive) in assay [3], 19.8% (inactive) in assay [7] and 7.59% (inactive) in assay [8]. For the same compound, the inhibition of aggregation in assay [2] is 25.7% (inactive). Besides, the nuclei count in assay [2] is 90.2%; in assay [3], 113%. The results for the fluorescence slope in assay [4] and in assay [6] were -0.556 (inactive) and 0.00739 (inactive), respectively. Also, in assay [5], the NADPH fluorescence slope is 0.000162 (inactive).

For the compound `CC(C)(C)SCCNC(=O)COc1ccccc1`, the cell count in assay [1] worked out at 368. Besides, the inhibition in assay [1] is -2.3% (inactive); in assay [3], -16.9% (inactive); in assay [7], 1.01% (inactive); in assay [8] it was -18% (inactive). Also, the inhibition of aggregation in assay [2] was 16.8% (inactive). Further, the values for the nuclei count in assay [2] and in assay [3] were 91.5% and 110%, respectively. Moreover, the fluorescence slope in assay [4] was -0.32 (inactive); in assay [6], 0.00624 (inactive). In assay [5], the NADPH fluorescence slope is -4.6e-05 (inactive).

With `CSC(=O)CC(=O)NC(=O)c1ccccc1`, the cell count in assay [1] is 373. The inhibition in assay [1] is 0% (inactive); in assay [3], -76.9% (inactive); in assay [7], 7.05% (inactive); in assay [8], 5.94% (inactive). In addition, the inhibition of aggregation in assay [2] is -2.5% (inactive). Moreover, the nuclei count in assay [2] was found to be 90%; in assay [3], 159%. Further, the fluorescence slope in assay [4] is -0.605 (inactive); in assay [6], 0.00374 (inactive). Moreover, the NADPH fluorescence slope in assay [5] is 1.1e-06 (inactive).

On to `COc1ccccc1CNC(=O)C1CCN(S(=O)(=O)N2CCCCC2)CC1`, for which the cell count in assay [1] amounted to 571. The inhibition is -1.8% (inactive) in assay [1], -44.6% (inactive) in assay [3], 14% (inactive) in assay [7] and 21.7% (inactive) in assay [8]. Also, the inhibition of aggregation in assay [2] is 4.5% (inactive). Moreover, the nuclei count in assay [2] amounted to 102%; in assay [3], 89.6%. In addition, the fluorescence slope in assay [4] is -0.426 (inactive); in assay [6], 0.00585 (inactive). Moreover, in assay [5], the NADPH fluorescence slope was -3.4e-05 (inactive).

For the compound `Cc1cccc(C)c1OCC(=O)Nc1cccc(NC(=O)c2ccco2)c1`, the cell count in assay [1] amounted to 464. Besides, the inhibition in assay [1] is -9.5% (inactive); in assay [3], -10.3% (inactive); in assay [7] it was 13.3% (inactive); in assay [8] it was 9.13% (inactive). Further, the inhibition of aggregation in assay [2] is 23.3% (inactive). The results for the nuclei count in assay [2] and in assay [3] were 87.7% and 96.3%, respectively. Further, the fluorescence slope in assay [4] was -0.447 (inactive); in assay [6] it was 0.00569 (inactive). Also, the NADPH fluorescence slope in assay [5] is 5.1e-06 (inactive).

Regarding `O=C(c1ccccc1)N1CCCCC(Sc2nnnn2-c2ccccc2)C1=O` (centres undefined), the cell count in assay [1] was found to be 385. Also, the inhibition is -15.4% (inactive) in assay [1], -112% (inactive) in assay [3], 4.27% (inactive) in assay [7] and 4.71% (inactive) in assay [8]. In assay [2], the inhibition of aggregation was 28.5% (inactive). Also, the nuclei count came to 76.4% in assay [2] and 134% in assay [3]. Besides, the fluorescence slope in assay [4] is -0.546 (inactive); in assay [6] it was 0.00399 (inactive). Also, the NADPH fluorescence slope in assay [5] was -2.4e-05 (inactive).

In the case of `O=C1CNCc2[nH]c3ccccc3c2N1c1ccccc1`, the cell count in assay [1] was determined as 377. For the same compound, the inhibition in assay [1] was 3.9% (inactive); in assay [3], -124% (inactive); in assay [7] it was 17.2% (inactive); in assay [8] it was 17.9% (inactive). For the same compound, the inhibition of aggregation in assay [2] was 9.4% (inactive). The values for the nuclei count in assay [2] and in assay [3] were 104% and 118%, respectively. For the same compound, the fluorescence slope in assay [4] is -0.509 (inactive); in assay [6], 0.00541 (inactive). Besides, the NADPH fluorescence slope in assay [5] was -3.5e-05 (inactive).

Regarding `CCN1C(=O)OC2(CCCCC2)C1(C)O` (centres undefined), the cell count in assay [1] worked out at 429. For the same compound, the inhibition is 0% (inactive) in assay [1], 9.3% (inactive) in assay [3], 4.15% (inactive) in assay [7] and 8.64% (inactive) in assay [8]. Further, the inhibition of aggregation in assay [2] was -3.6% (inactive). Besides, the nuclei count in assay [2] turned out to be 114%; in assay [3], 106%. Also, the results for the fluorescence slope in assay [4] and in assay [6] were -0.566 (inactive) and 0.00575 (inactive), respectively. Moreover, the NADPH fluorescence slope in assay [5] was 2.7e-05 (inactive).

Broadly, the inhibition is the drop in the measured response relative to a control, in per cent.
